In general, EC50 refers to the concentration giving half of the maximal effect. Lower therefore signals an effect from little substance.

Sequence of Signal transducer and activator of transcription 3 (P40763 whole entry): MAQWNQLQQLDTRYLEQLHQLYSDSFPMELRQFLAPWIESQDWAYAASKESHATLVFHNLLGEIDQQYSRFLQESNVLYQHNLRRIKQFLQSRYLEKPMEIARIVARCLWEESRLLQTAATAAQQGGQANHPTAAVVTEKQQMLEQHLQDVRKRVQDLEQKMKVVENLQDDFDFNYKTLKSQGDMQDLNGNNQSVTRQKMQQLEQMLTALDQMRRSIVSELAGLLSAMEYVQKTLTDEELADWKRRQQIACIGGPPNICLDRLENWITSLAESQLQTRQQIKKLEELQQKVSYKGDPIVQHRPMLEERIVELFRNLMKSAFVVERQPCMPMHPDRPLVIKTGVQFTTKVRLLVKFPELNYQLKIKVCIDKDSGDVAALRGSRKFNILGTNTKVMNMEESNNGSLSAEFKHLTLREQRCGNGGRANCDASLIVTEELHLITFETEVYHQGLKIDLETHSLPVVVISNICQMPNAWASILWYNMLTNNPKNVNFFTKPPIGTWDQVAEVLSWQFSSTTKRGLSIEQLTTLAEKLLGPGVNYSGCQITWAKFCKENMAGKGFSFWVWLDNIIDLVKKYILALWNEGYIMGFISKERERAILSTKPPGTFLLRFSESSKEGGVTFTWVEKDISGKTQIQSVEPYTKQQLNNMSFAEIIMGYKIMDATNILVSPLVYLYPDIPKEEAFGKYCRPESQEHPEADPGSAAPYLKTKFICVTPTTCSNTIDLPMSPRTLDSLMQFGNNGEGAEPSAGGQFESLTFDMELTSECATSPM

The target in this assay is Signal transducer and activator of transcription 3 (Homo sapiens, UniProt P40763). Nature of the assay: Inhibition of STAT3 Y705 phosphorylation in human U266 cells by Western blot analysis. The essentials:
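Steady-state phosphorylation: exponentially growing U266 cells (1 × 10⁶ cells at 2 × 10⁵ cells/mL, RPMI1640 + 10% FBS) were treated with compound for 1 h. Cells were lysed in PhosphoSafe reagent with protease inhibitors. Western blot used primary antibodies (1:1000, 2 h) and fluorescent secondaries (1 h) at room temperature. A representative blot from several repeats is shown.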
A general note: A western blot detects proteins with antibodies after separation by electrophoresis.
`CCOC(=O)c1cn(-c2c(F)c(F)c(C#N)c(F)c2F)c2c(F)c(F)c(F)cc2c1=O` [Ethyl 1-(4-Cyano-2,3,5,6-tetrafluorophenyl)-6,7,8-trifluoro-4-oxo-1,4-dihydroquino-line-3-carboxylate] registered an EC50 of 170 nM. Then `N#Cc1c(F)c(F)c(-n2cc(C(=O)NCc3ccc(F)cc3)c(=O)c3cc(F)c(F)c(F)c32)c(F)c1F` [1-(4-Cyano-2,3,5,6-tetrafluorophenyl)-6,7,8-trifluoro-N-(4-fluorobenzyl)-4-oxo-1,4-dihydroquinoline-3-carboxamide], with 200 nM; and `O=C(O)c1cn(-c2c(F)c(F)c(F)c(F)c2F)c2c(F)c(F)c(F)c(F)c2c1=O` [5,6,7,8-Tetrafluoro-4-oxo-1-(pentafluoro-phenyl)-1,4-dihydroquinoline-3-carboxylic acid], with 46000 nM; and `CCOC(=O)c1cn(-c2c(F)c(F)c(F)c(F)c2F)c2c(F)c(F)c(F)c(F)c2c1=O` [Ethyl 5,6,7,8-tetrafluoro-4-oxo-1-(pentafluorophenyl)-1,4-dihydroquinoline-3-carboxylate], with 4600 nM. The compound `N#Cc1c(F)c(F)c(-n2cc(C(=O)OCc3ccccc3)c(=O)c3cc(F)c(F)c(F)c32)c(F)c1F` [Benzyl 1-(4-Cyano-2,3,5,6-tetrafluorophenyl)-6,7,8-trifluoro-4-oxo-1,4-dihydroquinoline-3-carboxylate] yielded an EC50 of 130 nM.

These data come from BindingDB's records for doi:10.1021/jm701271y (Wyeth Research, 2008).
